# Scp1 inh: Scp-1 (human) phosphatase inhibition | Q9GZU7 | Recombinant Scp1, phosphopeptide, malachite green phosphate absorbance | inhibition, % at 20 µM | 340,000 tested, 0.88% active | AID 493091;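 active = inhibition above about 50% at 20 µM, limit read from the data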;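 note: plate controls were DMSO wells with enzyme for no effect and wells lacking enzyme for full effect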
#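 System: SCP-1 catalytic domain; Reagent: Phospho 17-mer peptide substrate; Doses: one concentration, 20 µM, with 1.0% DMSO; Incubation: 45 min room-temperature reaction, 5 min colour, 30 min stabiliser; Signal: Phosphate-binding colour reagent, absorbance read at 630 nm.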
# LMPTP block: blocks human LMPTP phosphatase; P24666; recombinant LMPTP-A, OMFP fluorogenic substrate, fluorescence intensity; inhibition, % at 20 µM; 360,000 tested, 0.22% active; AID 651560;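 active = compounds that cut the enzyme signal by at least half of the control window in the single-dose screen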;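 note: plate controls were DMSO wells with enzyme plus substrate for no effect and substrate without enzyme for full effect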
#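 Buffer or medium: Bis-Tris pH 6.0, DTT, detergent; Assay system: LMPTP-A enzyme; Quantity: 0.625 nM enzyme; Detection: endpoint fluorescence intensity; Times: 50 min dark incubation at room temperature; Controls: substrate-only low control, DMSO enzyme-plus-substrate high control; Doses: single 20 µM dose; Read-out: percent inhibition versus substrate-only and uninhibited controls; Reagent: 400 µM OMFP.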
# DNMT1 block: blocks human DNA methyltransferase DNMT1. P26358. DNMT1 molecular beacon, Hinp1I cleavage, fluorescence. inhibition (reported as % activation of signal), % at 10 µM. 360,000 tested, 0.83% active. AID 588458; in the data active = inhibition above about 50%
# Target sequence (P26358 504-1616 limits assumed): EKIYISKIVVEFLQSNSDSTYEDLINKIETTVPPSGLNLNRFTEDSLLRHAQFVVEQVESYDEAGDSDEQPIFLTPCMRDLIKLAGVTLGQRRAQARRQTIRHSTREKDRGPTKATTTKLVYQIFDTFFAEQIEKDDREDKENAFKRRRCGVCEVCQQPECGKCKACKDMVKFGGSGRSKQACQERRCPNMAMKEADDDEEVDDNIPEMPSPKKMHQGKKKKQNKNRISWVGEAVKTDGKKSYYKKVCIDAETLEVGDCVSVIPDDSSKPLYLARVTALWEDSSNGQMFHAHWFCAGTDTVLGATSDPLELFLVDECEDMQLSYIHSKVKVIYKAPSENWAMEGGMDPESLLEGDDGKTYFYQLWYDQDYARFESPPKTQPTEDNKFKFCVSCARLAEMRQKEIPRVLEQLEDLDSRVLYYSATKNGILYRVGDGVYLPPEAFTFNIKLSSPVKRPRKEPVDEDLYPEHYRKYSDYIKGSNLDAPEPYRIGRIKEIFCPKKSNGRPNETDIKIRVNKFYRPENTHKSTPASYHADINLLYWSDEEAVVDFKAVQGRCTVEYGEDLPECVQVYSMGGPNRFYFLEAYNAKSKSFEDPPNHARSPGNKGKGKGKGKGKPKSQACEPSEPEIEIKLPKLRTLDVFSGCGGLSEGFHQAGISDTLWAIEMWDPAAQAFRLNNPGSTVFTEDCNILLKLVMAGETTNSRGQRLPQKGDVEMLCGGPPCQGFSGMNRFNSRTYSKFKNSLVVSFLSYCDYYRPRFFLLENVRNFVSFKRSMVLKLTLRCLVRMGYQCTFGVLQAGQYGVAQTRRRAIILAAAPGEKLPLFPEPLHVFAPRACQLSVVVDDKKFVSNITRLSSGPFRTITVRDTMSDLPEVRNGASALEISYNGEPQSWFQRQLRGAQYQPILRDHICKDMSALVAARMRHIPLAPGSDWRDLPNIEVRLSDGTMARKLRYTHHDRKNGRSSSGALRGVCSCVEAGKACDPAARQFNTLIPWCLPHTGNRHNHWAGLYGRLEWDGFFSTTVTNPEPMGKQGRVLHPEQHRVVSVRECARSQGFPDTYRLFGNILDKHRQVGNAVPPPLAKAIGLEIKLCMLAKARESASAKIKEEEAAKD
# SUMO1 PPI mod: modulators of human SUMO1-mediated protein-protein interactions; P63165; SUMO1 binding to a labelled peptide, TR-FRET, 1 h; inhibition, % at 20 µM; 360,000 tested, 0.33% active; in the data active = inhibition above about 37%
# STEP inh: STEP (human) phosphatase inhibition. recombinant STEP, OMFP fluorogenic substrate, fluorescence. inhibition, % at 20 µM. 360,000 tested, 0.25% active. AID 588621;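 active = inhibition at 20 µM, scaled per plate between control wells, above about 37%, limit read from the data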;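 note: 0% = DMSO with enzyme and substrate and 100% = substrate only without enzyme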
#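 System: isolated STEP enzyme; schedule: 20 min enzyme reaction at room temperature, protected from light; medium: Bis-Tris buffer pH 6.0, 2.5 mM DTT, 0.005% Tween 20; signal: fluorescence, 480/540 nm; dosing: single compound dose of 20 µM, 1% DMSO final; also added: OMFP substrate, 25 µM final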
# Scp-1 conf: Scp-1 (human) inhibition, single-dose confirmed | 2,500 tested, 61% active | shares compounds with Scp1 inh | inhibition, % at 20 µM | recombinant SCP-1 catalytic domain, phosphate release, malachite green absorbance;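 note: plate controls were DMSO with enzyme for no effect and buffer wells lacking enzyme for full effect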
# Scp-1 MG ctr: counter-screen for Scp-1 inhibitors: colorimetric interference. shares compounds with Scp1 inh. Colorimetric interference counterscreen, malachite green absorbance 630 nm. apparent inhibition (interference), % at 20 µM. 2,500 tested, under 10 active. AID 540313;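 note: compounds added after enzyme reaction finished so only phosphate colour detection is probed; plate controls were DMSO wells with completed Scp-1 reaction for no effect and substrate wells lacking enzyme for full effect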
# Scp-1 Tm shift: Scp-1 (human) binding by thermal shift; shares compounds with Scp1 inh; Recombinant SCP1, Sypro Orange thermal shift Tm; thermal shift relative to vanadate control, % at 40 µM; 1,500 tested, 25% active;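 active = substances whose mean melting-temperature shift, as a percentage of the reference inhibitor's shift, reaches about 5.3%, limit read from the data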;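 note: 0% = Tm of DMSO wells and 100% = Tm with sodium orthovanadate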
# * = called active by the depositor; x = no result shown; ! = not active in a repeat. Hits are enriched below; roughly 1.7% of the tested compounds scored in any of these assays.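 Rule for the calls, unless noted: active = inhibition of at least 30% at 20 µM; inactive = the rest.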
SMILES,Scp1 inh,LMPTP block,DNMT1 block,SUMO1 PPI mod,STEP inh,Scp-1 conf,Scp-1 MG ctr,Scp-1 Tm shift
O=C(NCc1ccccc1Cl)[C@H]1CCCN1C(=O)[C@H]1CCCN1C(=O)c1cccs1,x,-1.8,x,3.5,x,x,x,x
O=C(Cn1nc(-c2ccccc2)oc1=O)OCC(=O)c1ccccc1,1.8,-1.2,9.6,-4.1,-3.9,x,x,x
CCOc1ccccc1C(=O)N(C)Cc1cc2cc(OC)ccc2[nH]c1=O,50.8*,-1.3,-0.7,0.4,1.0,-20.0,-21.0,x
O=C(O)CNC(=O)CC1S/C(=N/N=C2/NC(=O)CS2)NC1=O (stereo unspecified),71.6*,-0.1,2.1,13.6,0.9,68.6*,-2.1,-13.2
CCCc1nc2ccccc2c(C(=O)OCC(=O)N2CCc3ccccc32)c1CC,-1.9,4.1,-6.9,-2.0,2.5,x,x,x
Cc1noc(C)c1NC(=O)N(C)C[C@@H]1Oc2c(NC(=O)c3ccncc3)cccc2C(=O)N([C@H](C)CO)C[C@@H]1C,94.2*,-1.6,3.4,2.6,-3.3,66.0*,-12.6,-27.2
COc1ccc(C)cc1N=Nc1ccc(O)c2ncccc12,-3.9,4.9,6.9,-21.6,3.9,x,x,x
O=C(CSc1nnc(SCc2ccccc2Cl)s1)N/N=C/c1ccc(C(=O)O)cc1,5.7,1.5,0.0,-4.9,1.1,x,x,x
O=C(O)c1cc(S(=O)(=O)NCCN2CCNC2=O)ccc1O,-4.0,-5.1,-0.6,2.6,-2.4,x,x,x
Cc1sc2nc3c(SC(C)C(=O)O)cc(C(=O)c4ccccc4O)cn3c(=O)c2c1C (stereo unspecified),-9.1,2.3,-5.4,17.7,7.7,x,x,x
Cc1cc(C(=O)N/N=C/c2ccc(-c3cccc([N+](=O)[O-])c3)o2)n[nH]1,-8.2,0.8,13.5,-16.3,-2.4,x,x,x
CNc1ccccc1,-6.3,0.0,-2.4,-4.6,2.6,x,x,x
CC(=O)N=c1c(C#N)cc2c(=O)n3cccc(C)c3nc2n1Cc1ccco1,69.6*,3.5,48.8,19.7,16.7,25.3,-19.2,x
CCN1C(c2ccccc2)=C(c2ccccc2)S/C1=C\C=C1/SC(=S)N(C)C1=O,-5.6,10.4,4.8,4.5,9.7,x,x,x
COCCN(C(=O)Cn1nnc2ccccc21)C(C(=O)NC1CCCCC1)c1ccc(OC)cc1OC (stereo unspecified),70.8*,1.1,10.8,-0.9,0.4,47.9*,-4.9,-15.4
c1ccc(-c2nc(-n3nc4ccccc4n3)nc3ccccc23)cc1,-17.8,6.2,-3.8,-6.3,3.0,x,x,x
Cc1cccc(C)c1-n1nnnc1C1(C)CCC(=O)N1Cc1cccnc1 (stereo unspecified),x,-0.9,x,5.2,x,x,x,x
O=C(NCCc1ccccc1F)C1CCC(=O)N(Cc2ccccc2F)C1 (stereo unspecified),-5.3,0.3,0.1,-0.5,-0.4,x,x,x
COC(=O)/C=C1/SC(=NC(=O)c2cccc([N+](=O)[O-])c2)NC1=O,-4.0,1.9,-1.1,-16.7,0.1,x,x,x
O=CNc1ccccc1,-6.3,-0.5,-0.6,5.8,-0.4,x,x,x
Cc1cc(C)c(C#N)c(N2CCCC2)n1,-5.6,-0.9,0.3,2.2,0.5,x,x,x
Cn1cc(-c2csc(C(O)(c3ccccc3)C(F)(F)F)n2)cn1 (stereo unspecified),x,-0.8,-0.8,-2.2,-5.0,x,x,x
CCCCc1c(CCC)c(=N)c2ccccc2n1C,91.0*,10.0,0.3,1.4,-1.1,7.3,-10.4,x
COc1ccc(S(=O)(=O)NCCC(=O)NC2CCCCC2C)cc1[N+](=O)[O-] (stereo unspecified),55.9*,8.4,28.4,-9.7,8.9,46.4*,-14.0,5.3*
O=C(COc1ccc2oc(-c3ccccc3)cc(=O)c2c1)NCc1ccco1,81.7*,7.7,17.0,6.2,0.0,58.8*,-12.0,-6.3
SMILES,Scp1 inh,LMPTP block,DNMT1 block,SUMO1 PPI mod,STEP inh,Scp-1 conf,Scp-1 MG ctr,Scp-1 Tm shift
CCN(CCCCN1C(=O)c2ccccc2C1=O)c1ccc2c(c1)C(=O)N(C)C2=O,67.5*,5.5,31.3,-14.5,1.9,68.2*,-11.4,1.0
Cc1ccccc1CSCC1Nc2ccc(C(=O)NCCc3ccccc3)cc2NC1=O (stereo unspecified),x,1.5,-9.1,-6.6,-9.9,x,x,x
Cc1nnc(SCC2=C(C(=O)O)N3C(=O)C(NC(=O)COc4ccc(F)cc4)C3SC2)s1 (stereo unspecified),39.5,0.9,43.4,17.3,-0.5,x,x,x
O=C(Nc1nc2ccsc2c(=O)s1)c1ccc(F)cc1Cl,54.7*,0.9,15.0,14.6,12.2,38.5*,-9.8,-10.9
COC(=O)c1cc(Nc2cc(C)c3c(O)cccc3n2)cc(C(=O)OC)c1,0.2,42.7,-14.4,8.7,2.2,x,x,x
O=C1NC(=O)C(c2ccccc2)(c2ccccc2)N1,84.8*!,-0.9,1.4,5.1,-3.3,-13.9,-8.7,x
O=C(CN1C(=O)/C(=C2/SC(=S)N(CCS(=O)(=O)O)C2=O)c2ccccc21)Nc1cccc(C(F)(F)F)c1,84.4*,5.2,21.0,14.1,5.3,84.6*,-15.0,885.4*
C[C@@H]1CN([C@H](C)CO)C(=O)Cc2cc(NS(=O)(=O)c3cn(C)cn3)ccc2O[C@H]1CN(C)S(=O)(=O)c1ccc(Cl)cc1,65.0*,0.1,3.7,1.2,-0.9,-0.1,-20.0,x
COc1cccc(OC)c1NC(=O)CN(C)S(=O)(=O)c1ccc2c(c1)OCCO2,-7.1,0.7,3.2,-1.9,-2.1,x,x,x
Cc1cccc(C(=O)NNC(=O)c2ccc(Br)cc2)c1,-0.8,-1.1,-0.6,-2.1,15.4,x,x,x
CN1CCCCC1(C)C(=O)NCc1ccc(F)cc1 (stereo unspecified),x,-3.3,-3.3,1.4,-0.2,x,x,x
Cn1c(=O)c2[nH]c(-c3ccc(S(=O)(=O)O)cc3)nc2n(C)c1=O,-8.8,-0.3,2.6,-1.3,2.0,x,x,x
Oc1ccc(Nc2ccnc3cc(Cl)ccc23)cc1,-1.8,3.9,1.1,-16.4,-1.3,x,x,x
CCOc1cc(/C=N/NC(=O)CSc2nnc(C)s2)ccc1OCc1ccccc1Cl,77.9*,1.5,-6.4,-4.1,-0.5,36.9*,-19.7,-6.5
O=C(COc1ccc2oc(-c3ccco3)cc(=O)c2c1)N1CCCCC1,59.5*,2.9,14.7,-26.0,8.2,44.1*,-9.0,1.2
O=C(CN1C(=O)N/C(=C\c2ccccc2OCc2ccc(C(=O)O)cc2)C1=O)Nc1ccccc1F,50.1*,28.6,5.9,-24.0,8.4,78.2*,-8.7,-3.4
COc1ccccc1NC(=O)CSc1nc(=O)n(CCN2CCOCC2)c2c1CCC2,-0.6,0.1,0.4,4.6,1.0,x,x,x
O=C1CC(c2ccccc2)(c2ccccc2)c2ccccc21,-5.4,1.8,7.6,2.4,3.3,x,x,x
CCOc1ccccc1NC(=O)CCS(=O)(=O)c1ccc(Br)cc1,92.2*,1.2,104.6*,56.6*,38.9,66.9*,-16.2,-16.0

# Assay outcomes from PubChem BioAssay.
